Laboratory results as given in ChEMBL document CHEMBL1130288, “(3R)-N-(1-(tert-butylcarbonylmethyl)-2,3-dihydro-2-oxo-5-(2-pyridyl)-1H-1,4-benzodiazepin-3-yl)-N'-(3-(methylamino)phenyl)urea (YF476): a potent and orally active gastrin/CCK-B antagonist” (J Med Chem, 1997).

Assays:
[1] = biological target: T1, Gastrin/cholecystokinin type B receptor (Rattus norvegicus, UniProt P30553); assay: Inhibitory concentration against radioligand [125I]CCK-8 binding to gastrin/Cholecystokinin type B receptor from rat brain
T1 sequence (P30553 whole entry): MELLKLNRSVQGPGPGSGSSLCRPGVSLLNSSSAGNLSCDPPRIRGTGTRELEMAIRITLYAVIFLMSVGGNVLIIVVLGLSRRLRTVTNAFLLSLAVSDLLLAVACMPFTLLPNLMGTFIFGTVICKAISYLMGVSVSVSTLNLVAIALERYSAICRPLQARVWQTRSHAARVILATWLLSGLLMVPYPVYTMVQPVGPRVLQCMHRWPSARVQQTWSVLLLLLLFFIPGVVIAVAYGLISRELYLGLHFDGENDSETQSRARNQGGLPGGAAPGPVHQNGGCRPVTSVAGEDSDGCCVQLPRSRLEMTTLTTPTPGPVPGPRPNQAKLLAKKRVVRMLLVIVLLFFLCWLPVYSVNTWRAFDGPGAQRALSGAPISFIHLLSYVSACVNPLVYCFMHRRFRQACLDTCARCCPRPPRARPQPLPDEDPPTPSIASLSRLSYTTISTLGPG
Procedure, shortened: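 SD rat whole-brain membranes prepared by sucrose homogenisation, differential centrifugation and Triton X-100 wash. Incubated 120 min at 25 °C with [125I]BH-CCK-8 and compound (in DMSO) in 10 mM HEPES pH 6.5 with NaCl, MgCl2, EDTA, bacitracin. Filtration, γ-counting. Nonspecific binding with […] CCK-8. IC50 is the concentration giving 50% inhibition of specific binding.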

[2] = biological target: T2, Cholecystokinin receptor type A (Rattus norvegicus, UniProt P30551); assay: Inhibitory concentration against radioligand [3 H]L-364,718 binding to gastrin/Cholecystokinin type A receptor from rat pancreas
T2 sequence (P30551 whole entry): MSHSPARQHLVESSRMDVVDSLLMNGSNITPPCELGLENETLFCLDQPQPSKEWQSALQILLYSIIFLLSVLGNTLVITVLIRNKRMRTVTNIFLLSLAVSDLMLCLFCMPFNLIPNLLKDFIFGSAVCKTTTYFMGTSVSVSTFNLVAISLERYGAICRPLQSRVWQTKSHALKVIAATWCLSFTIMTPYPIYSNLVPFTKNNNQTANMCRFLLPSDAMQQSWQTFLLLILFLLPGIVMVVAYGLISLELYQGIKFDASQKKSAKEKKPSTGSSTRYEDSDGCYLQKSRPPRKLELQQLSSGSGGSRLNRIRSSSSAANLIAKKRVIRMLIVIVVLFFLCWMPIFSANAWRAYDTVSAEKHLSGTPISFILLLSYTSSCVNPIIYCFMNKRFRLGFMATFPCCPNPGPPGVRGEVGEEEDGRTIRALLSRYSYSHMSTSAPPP
Procedure, shortened: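 Rat pancreas membranes in 50 mM Tris-HCl pH 7.7 containing BSA, MgCl2, bacitracin and DTT. Incubated 30 min at 37 °C with [3H]L-364,718 and compound (in DMSO). Filtration, scintillation counting. Nonspecific binding with […] L-364,718. IC50 is the concentration inhibiting specific binding by 50%.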

Rattus norvegicus [3] = assay: Inhibition of pentagastrin-induced gastric acid secretion in anathesized rats at 0.1 uM/Kg upon intravenous administration; assay type: functional, Stomach
Procedure, shortened: (§1)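 Anesthetized rats, pylorus-ligated with duodenal cannula. Stomach perfused with saline (pH 7.0) at 3 mL/min. Acid output by continuous pH-stat titration with 25 mM NaOH to pH 7.0, per 10 min. Pentagastrin infused iv via femoral vein. Compound in polyethylene glycol 300 given iv 1 h after pentagastrin start. ED50 is the dose reducing acid to 50% of maximum.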

[4] = biological target: Cholecystokinin receptor (Rattus norvegicus) (UniProt P30551+P30553); assay: Ratio of inhibitory concentration; CCK-A receptor to CCK-B receptor; assay type: protein assay
Canis familiaris [5] = assay: Compound at an peroral dose of 3 uM/Kg was tested for the inhibition of pentagastrin-induced gastric acid secretion in heidenhain pouch dogs; assay type: functional, Canis lupus familiaris, Stomach
Procedure, shortened: (§2)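 Male beagle dogs with Heidenhain pouch, food withheld 18 h (water free). Pentagastrin 8 µmol/kg/h infused via femoral vein from 3 h before until 6 h after oral dosing. Gastric juice collected every 15 min; acidity by automatic titration with 0.05 N NaOH to pH 7.0. Inhibition relative to values just before dosing.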

Rattus norvegicus [6] = assay: Inhibition of pentagastrin-induced gastric acid secretion in anathesized rats at 0.03 uM/Kg upon intravenous administration; assay type: functional, Stomach; procedure, shortened: as §1
Canis familiaris [7] = assay: Concentration required to inhibit pentagastrin-induced gastric acid secretion in heidenhain pouch dogs upon intravenous administration; assay type: functional; conditions: Canis lupus familiaris, Stomach
Procedure, shortened: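 Male beagle dogs with Heidenhain pouch, fasted 18 h with water allowed. Pentagastrin infused at 8 µmol/kg/h through femoral vein. Compound dissolved in DMF and given iv 3 h after infusion start. Juice collected every 15 min, volume measured, acidity titrated with 0.05 N NaOH to pH 7.0.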

Canis familiaris [8] = assay: Concentration required to inhibit pentagastrin-induced gastric acid secretion in heidenhain pouch dogs upon peroral administration; assay type: functional; conditions: Canis lupus familiaris, Stomach, po; procedure, shortened: as §2
Canis familiaris [9] = assay: Compound at an peroral dose of 0.03 uM/Kg was tested for the inhibition of pentagastrin-induced gastric acid secretion in heidenhain pouch dogs; assay type: functional, Canis lupus familiaris, Stomach; procedure, shortened: as §2
Canis familiaris [10] = assay: Compound at an peroral dose of 0.1 uM/Kg was tested for the inhibition of pentagastrin-induced gastric acid secretion in heidenhain pouch dogs; assay type: functional, Canis lupus familiaris, Stomach; procedure, shortened: as §2
Rattus norvegicus [11] = assay: Inhibition of pentagastrin-induced gastric acid secretion in Dawley rats following intravenous administration; assay type: functional; conditions: Stomach; procedure, shortened: as §1
Canis familiaris [12] = assay: Compound at an peroral dose of 0.3 uM/Kg was tested for the inhibition of pentagastrin-induced gastric acid secretion in heidenhain pouch dogs; assay type: functional, Canis lupus familiaris, Stomach; procedure, shortened: as §2
Canis familiaris [13] = assay: Compound at an peroral dose of 1 umol/kg was tested for the inhibition of pentagastrin-induced gastric acid secretion in heidenhain pouch dogs; assay type: functional; conditions: Canis lupus familiaris, Stomach, po; procedure, shortened: as §2
Rattus norvegicus [14] = assay: Inhibition of pentagastrin-induced gastric acid secretion in anathesized rats upon intravenous administration; assay type: functional; conditions: Stomach; procedure, shortened: as §1

Compound | IC50 [1] [nM] | IC50 [2] [nM] | Inhibition (Rattus norvegicus [3]) [%] | Ratio [4] | other results
CCN(CC)c1cccc(NC(=O)N[C@@H]2N=C(c3ccccc3)c3ccccc3N(CC(=O)C(C)(C)C)C2=O)c1 | 0.14 | 558 | 82 | 3990 | 
CC(C)(C)C(=O)CN1C(=O)[C@H](NC(=O)Nc2cccc(N)c2)N=C(c2ccccc2)c2ccccc21 |  |  | 75 | 1910 | 
Cc1cccc(NC(=O)N[C@@H]2N=C(c3ccccc3)c3ccccc3N(CC(=O)C(C)(C)C)C2=O)c1 | 0.52 | 111 |  | 213 | Inhibition (Canis familiaris [5]): 53%; Inhibition (Rattus norvegicus [6]): 77%
CC(C)(C)C(=O)CN1C(=O)C(NC(=O)Nc2cccc(NC=O)c2)N=C(c2ccccc2)c2ccccc21 (configuration not stated) | 0.59 | 561 | 74 | 951 | 
CC(C)(C)C(=O)CN1C(=O)[C@H](NC(=O)Nc2cccc(N3CCCCC3)c2)N=C(c2ccccn2)c2ccccc21 | 0.84 | 944 | 55 | 1120 | 
CNc1cccc(NC(=O)N[C@@H]2N=C(c3ccccn3)c3ccccc3N(CC(=O)C(C)(C)C)C2=O)c1 [NETAZEPIDE] |  |  | 87 | 5020 | ED50 (Canis familiaris [7]): 0.018 µmol/kg; ED50 (Canis familiaris [8]): 0.021 µmol/kg; Inhibition (Canis familiaris [9]): 65%; Inhibition (Canis familiaris [10]): 100%; ED50 (Rattus norvegicus [11]): 0.008 µmol/kg
Cc1cccc(NC(=O)N[C@@H]2N=C(c3ccccn3)c3ccccc3N(CC(=O)C(C)(C)C)C2=O)c1 |  | 470 | 78 | 1070 | Inhibition (Canis familiaris [12]): 7%; Inhibition (Canis familiaris [5]): 97%
CC(C)(C)C(=O)CN1C(=O)C(NC(=O)Nc2cccc(C#N)c2)N=C(c2ccccc2)c2ccccc21 (configuration not stated) | 1.29 | 700 | 65 | 542 | 
CC(C)(C)C(=O)CN1C(=O)C(NC(=O)Nc2cccc([N+](=O)[O-])c2)N=C(c2ccccc2)c2ccccc21 (configuration not stated) | 0.16 | 589 | 76 | 3680 | 
CNc1cccc(NC(=O)N[C@@H]2N=C(c3ccccc3)c3ccccc3N(CC(=O)C(C)(C)C)C2=O)c1 |  |  | 80 | 1090 | 
CC(C)(C)C(=O)CN1C(=O)[C@H](NC(=O)Nc2cccc(N3CCCC3)c2)N=C(c2ccccn2)c2ccccc21 | 0.11 | 253 | 75 | 2300 | 
CC(C)(C)C(=O)CN1C(=O)C(NC(=O)Nc2cccc(C(=O)O)c2)N=C(c2ccccc2)c2ccccc21 (configuration not stated) | 3.29 | 2060 | 56 | 626 | 
CCN(CC)c1cccc(NC(=O)N[C@@H]2N=C(c3ccccn3)c3ccccc3N(CC(=O)C(C)(C)C)C2=O)c1 | 0.11 | 301 | 74 | 2740 | 
CC(C)(C)C(=O)CN1C(=O)[C@H](NC(=O)Nc2cccc(N3CCCC3)c2)N=C(c2ccccc2)c2ccccc21 | 0.17 | 157 | 79 | 923 | 
Cc1cccc(NC(=O)N[C@@H]2N=C(c3ccccc3)c3ccccc3N(CC(=O)c3ccccc3C)C2=O)c1 |  |  |  | 1330 | ED50 (Canis familiaris [7]): 0.026 µmol/kg; ED50 (Canis familiaris [8]): 1.9 µmol/kg; inhibition in vivo at 1 µmol/kg (Canis familiaris [13]): 26%; Inhibition (Canis familiaris [5]): 72%; ED50 (Rattus norvegicus [14]): 0.0083 µmol/kg
CC(C)(C)C(=O)CN1C(=O)[C@H](NC(=O)Nc2cccc(N)c2)N=C(c2ccccn2)c2ccccc21 | 0.43 | 1820 | 62 | 4230 | 
CN(C)c1cccc(NC(=O)N[C@@H]2N=C(c3ccccc3)c3ccccc3N(CC(=O)C(C)(C)C)C2=O)c1 | 0.21 | 89 | 65 | 423 | Inhibition (Canis familiaris [5]): 99%; ED50 (Rattus norvegicus [11]): 0.012 µmol/kg
CN(C)c1cccc(NC(=O)N[C@@H]2N=C(c3ccccn3)c3ccccc3N(CC(=O)C(C)(C)C)C2=O)c1 |  |  |  | 565 | ED50 (Canis familiaris [7]): 0.014 µmol/kg; Inhibition (Canis familiaris [9]): 77%; Inhibition (Canis familiaris [10]): 98%; ED50 (Rattus norvegicus [11]): 0.011 µmol/kg; Inhibition (Rattus norvegicus [6]): 65%
CN(C)c1cccc(NC(=O)N[C@H]2N=C(c3ccccn3)c3ccccc3N(CC(=O)C(C)(C)C)C2=O)c1 | 1.26 | 572 |  | 454 | 
